Experimental data from PMC2687631 (Yonsei Medical Journal, 2006).

Columns and labels:
[1] = test system: mice; conditions: cited from earlier work
[2] = test system: hPTH/PTHrp receptor; conditions: LLC-PK cells stably expressing a high level of the hPTH/PTHrp receptor; cited from earlier work
[3] = test system: animals and humans; conditions: cited from earlier work
[4] = test system: ovariectomized rat model; test: Femoral length and cross-sectional diameter at mid-diaphysis; format: in vivo, Sprague-Dawley rats; conditions: ovx rats, subcutaneous for 5 weeks; p<0.05 vs. OVX
Procedure, shortened: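 Female Sprague-Dawley rats were ovariectomized at 10 weeks (sham group unoperated), left untreated for 4 weeks, then dosed daily s.c. for 5 weeks with test compound (30 nM/kg), rhPTH(1-84) (8 nM/kg) or 0.9% saline vehicle, seven per group. Left femur length (greater trochanter to intercondylar fossa) and mid-diaphysis AP/ML diameters measured by digital caliper. Means and SD; ANOVA with Bonferroni.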

PTH (1-31): PTH (1-31) fragment
Potency in stimulating bone resorption parameters vs PTH (1-34) [1]: less potent
Potency on bone formation vs PTH (1-34) [1]: as potent as PTH (1-34)

PTH (1-14): N-terminal fragment 1-14 of parathyroid hormone (SVSEIQLMHNLGKH; Parathyroid hormone; UniProt P01270 32-45, looked up, fragment)
cAMP formation relative to PTH (1-34) [2]: about 10^-3 folds

B1: PTH: parathyroid hormone, low dose, intermittently administered (protein, UniProt P01270 32-115, looked up)
Parathyroid hormone: SVSEIQLMHNLGKHLNSMERVEWLRKKLQDVHNFVALGAPLAPRDAGSQRPRKKEDNVLVESHEKSLGEADKADVNVLTKAKSQ
modifications: Parathyroid hormone
Anabolic effect / bone mass (in words) [3]: significant increase in bone mass

B2: rhPTH (1-84): recombinant human PTH (1-84), donated by the Mogam Biotechnology Research Institute (protein, UniProt P01270 32-115, looked up)
Parathyroid hormone: B1 Parathyroid hormone
modifications: Parathyroid hormone
Femoral length (in words) [4]: significantly increased length
